TPT1 inhibitor: C. albicans TPT1 enzyme inhibition | AID 1962 | recombinant caTPT1, FP RNA substrate dephosphorylation | inhibition, % at 5 µM | 300,000 tested, 0.81% active;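 active = inhibition above the mean of all tested compounds plus 3 SD, set per screening campaign, cut at about 24% in these data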
CSN deneddyl inh: inhibitors of human CSN-mediated cullin deneddylation; inhibition, % at 12.5 µM; 360,000 tested, 0.38% active; Purified CSN, SCF-Nedd8-OG deneddylation, fluorescence polarization;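 active = pattern-corrected inhibition above about 35%, with an unprinted fluorescence ratio check between 0.5 and 1.5, limit read from the data, passing the limit was not always enough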
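Schedule: reaction 90 min, room temperature / Assay system: HEK293T-derived human Csn5 enzyme / Input: Csn5 at 0.24 nM final / Measure: inhibition of Csn5 cleavage, % / Control set: substrate-only high control, full reaction low control / Technique: fluorescence polarization of the substrate / Buffer or medium: Tris/NaCl/DTT buffer, pH 7.5 / Reagent: SCFSkp2-Nedd8OG substrate at 10 nM final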
IDE act: activators of human insulin-degrading enzyme in cells; P14735; HEK cells, FAbeta-B cleavage, fluorescence polarization; 0% vehicle, 100% cell-free pure enzyme wells; activation, % at 5.96 µM; 340,000 tested, 0.073% active; AID 493087;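 active = activation above the mean of all tested compounds plus 3 SD, set per screening campaign, cut at about 17% in these data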
HNF4A DNA FP: change in binding of human HNF4 alpha to DNA; P41235; HNF4a-FITC DNA binding, fluorescence polarization, 1 h; activity change, % at 10 µM; 360,000 tested, 0.3% active; AID 1224865; in the data active = activity change above about 30%, passing the limit was not always enough
Target sequence (P41235 whole entry, looked up): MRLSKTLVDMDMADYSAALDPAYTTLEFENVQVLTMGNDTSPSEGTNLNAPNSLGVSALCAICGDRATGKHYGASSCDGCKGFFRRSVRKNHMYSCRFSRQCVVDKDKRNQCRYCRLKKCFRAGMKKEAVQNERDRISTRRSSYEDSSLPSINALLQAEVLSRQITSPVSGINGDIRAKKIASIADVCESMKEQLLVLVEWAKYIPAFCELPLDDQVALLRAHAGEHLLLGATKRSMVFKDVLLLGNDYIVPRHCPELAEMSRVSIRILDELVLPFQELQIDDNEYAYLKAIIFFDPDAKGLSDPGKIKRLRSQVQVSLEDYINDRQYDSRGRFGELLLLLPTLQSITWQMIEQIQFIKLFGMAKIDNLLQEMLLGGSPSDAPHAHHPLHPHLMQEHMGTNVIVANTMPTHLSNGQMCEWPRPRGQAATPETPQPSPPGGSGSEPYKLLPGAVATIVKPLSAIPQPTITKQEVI
IDE cell inh: cellular human IDE inhibition. HEK cells, FAbetaB cleavage, fluorescence polarization. inhibition, % at 5.59 µM. 320,000 tested, 0.41% active;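 active = percent inhibition above the average of all tested compounds plus 3 SD, set per screening campaign, cut at about 16% in these data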;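 note: IDE supplied by intact live HEK cells; FP after avidin binding of uncleaved biotin substrate so inhibition keeps polarization high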
IDE cell inh cf: cellular human IDE inhibition, confirmation. 1,200 tested, 51% active. inhibition, % at 5.59 µM. HEK cells, FAbetaB cleavage, fluorescence polarization. shares compounds with IDE cell inh. AID 435028;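 active = mean inhibition across triplicate wells above the cutoff set by the earlier primary insulin-degrading enzyme screen, cut at about 16% in these data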
HEK cytotox: counter-screen for IDE inhibitors: cytotoxicity in HEK cells | HEK293 cytotoxicity, ATP luminescence | shares compounds with IDE cell inh | 1,200 tested, 28% active | inhibition, % at 5.59 µM; in the data active = inhibition above about 22%
A number is an active result. In the library only some 1.4% were active in any assay of this set; here they are far more common.

How did CCCCC(=O)NC(c1ccc(Cl)cc1)c1ccc2cccnc2c1O (stereo not drawn) do in these assays?
TPT1 inhibitor: inactive; CSN deneddyl inh: inactive; IDE act: inactive; HNF4A DNA FP: inactive; IDE cell inh: 19; IDE cell inh cf: inactive; HEK cytotox: 99

What do the screens show for `CC(C)c1ccccc1-n1c(SCc2cc(=O)oc3ccc4ccccc4c23)nnc1-c1cccnc1`?
TPT1 inhibitor: inactive; CSN deneddyl inh: inactive; IDE act: inactive; HNF4A DNA FP: inactive; IDE cell inh: 24; IDE cell inh cf: inactive; HEK cytotox: inactive

Results for CCOc1ccccc1NC1=C(OC)C(=O)C(Nc2ccccc2OCC)=C(OC)C1=O ?
CSN deneddyl inh: inactive; IDE act: inactive; HNF4A DNA FP: inactive

How did CC(C)C[C@H]1CNC(=S)N1C[C@H]1CCCN1C[C@H](CC(C)C)N1C[C@H](CC(C)C)N(CCc2ccccc2)C1=S do in these assays?
CSN deneddyl inh: inactive; HNF4A DNA FP: inactive

What do the screens show for `COc1cc(C(=O)NC2CC2)cc(OC)c1OC`?
CSN deneddyl inh: inactive; HNF4A DNA FP: inactive

How did N#C/C(C(=O)NCCc1ccccc1)=C1/N=C(NC(=O)c2cccs2)c2ccccc21 do in these assays?
TPT1 inhibitor: inactive; CSN deneddyl inh: inactive; IDE act: inactive; HNF4A DNA FP: inactive; IDE cell inh: inactive

Results for C=CCOC(=O)C1=C(C)NC(=O)NC1/C=C/c1ccccc1OC (stereo not drawn) ?
TPT1 inhibitor: inactive; CSN deneddyl inh: inactive; IDE act: inactive; HNF4A DNA FP: inactive; IDE cell inh: 20.8; IDE cell inh cf: inactive; HEK cytotox: inactive

Results for Cc1cccc(CC(=O)N2CCCC2)c1 ?
TPT1 inhibitor: inactive; CSN deneddyl inh: inactive; IDE act: inactive; HNF4A DNA FP: inactive; IDE cell inh: inactive

How did CC(C(=O)NC1CCCC1)n1c(C2CC2)nc2ccccc21 (stereo not drawn) do in these assays?
CSN deneddyl inh: inactive; HNF4A DNA FP: inactive

Results for COc1ccc([N+](=O)[O-])cc1/C=N/NC(=O)/C(=C\c1cccs1)NC(=O)c1ccccc1 ?
TPT1 inhibitor: inactive; CSN deneddyl inh: inactive; IDE act: inactive; HNF4A DNA FP: inactive; IDE cell inh: 28.2; IDE cell inh cf: inactive; HEK cytotox: inactive

What do the screens show for `CC1Cc2cc(S(=O)(=O)N3CCN(c4ccc(Cl)cc4)CC3)ccc2N1C(=O)C1CC1` (stereo not drawn)?
TPT1 inhibitor: inactive; CSN deneddyl inh: inactive; IDE act: inactive; HNF4A DNA FP: inactive; IDE cell inh: inactive

How did Cc1c(C)c2ccc(OCC(=O)N3CCC[C@@H]3C(=O)O)c(C)c2oc1=O do in these assays?
TPT1 inhibitor: inactive; CSN deneddyl inh: inactive; IDE act: inactive; HNF4A DNA FP: inactive; IDE cell inh: 17; IDE cell inh cf: inactive; HEK cytotox: inactive

How did Cc1cc(N2C(=O)C(O)=C(C(=O)c3cc4ccccc4o3)C2c2ccc(OC(C)C)cc2)no1 (stereo not drawn) do in these assays?
TPT1 inhibitor: inactive; CSN deneddyl inh: inactive; IDE act: inactive; HNF4A DNA FP: inactive; IDE cell inh: inactive

What do the screens show for `C#CCN1CCc2onc(-c3ccc(Br)cc3)c2C1=O`?
CSN deneddyl inh: inactive; HNF4A DNA FP: inactive

How did Cc1n[nH]c(C)c1N1C(=O)c2cccc3c(N4CCCCCC4)ccc(c23)C1=O do in these assays?
TPT1 inhibitor: inactive; CSN deneddyl inh: inactive; IDE act: inactive; HNF4A DNA FP: inactive; IDE cell inh: 122; IDE cell inh cf: 26; HEK cytotox: inactive

How did Cc1cccc(N=C2NC(=O)/C(=C\c3cccs3)S2)c1 do in these assays?
TPT1 inhibitor: inactive; CSN deneddyl inh: inactive; IDE act: inactive; HNF4A DNA FP: inactive; IDE cell inh: inactive

Results for Cc1ccc2nc(NC(=O)CSc3nc4c(c(=O)n3C)SC(C)C4)sc2c1 (stereo not drawn) ?
TPT1 inhibitor: inactive; CSN deneddyl inh: inactive; IDE act: inactive; HNF4A DNA FP: inactive; IDE cell inh: 25; IDE cell inh cf: inactive; HEK cytotox: inactive

Results for Cc1cccc(S(=O)(=O)Nc2cccc3c2C(=O)c2ccccc2-3)c1 ?
TPT1 inhibitor: inactive; CSN deneddyl inh: inactive; IDE act: inactive; HNF4A DNA FP: inactive; IDE cell inh: 50; IDE cell inh cf: 41; HEK cytotox: inactive

Source: PubChem BioAssay
